Experiments:
L1210 [1] = experiment: Toxicity against L-1210 leukemia cells in mice after intraperitoneal administration, activity is expressed as LD10; set-up: LD10: unit not given here; conditions: mouse, in vivo, ip
[2] = Partition coefficient (logP); assay type: physicochemical; conditions: octanol/water
In short: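 Shake partitioning between octanol and distilled water gave log P. For carboxylate substituents, log P was taken in 0.1 N NaOH, with Na+ as counterion.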

L1210 [3] = experiment: Tested for 3 log kill of leukemia cells; assay type: functional, Mus musculus
In short: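 L-1210 leukemia cells (10^4) were inoculated intracerebrally into BDF2 mice, and drug was given intraperitoneally. The end point was the dose giving 3 log kill, expressed as log 1/C. The value comes from one or more individual experiments.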

## O=NN(CCCl)C(=O)NC1CCS(=O)(=O)CC1
L1210 [1]
  log(1/LD10): 1.22
[2]; read-out: logP
  logP: 0.19
L1210 [3]
  log(1/C): 1.93

## O=NN(CCCl)C(=O)NC1CCC(=O)NC1=O (configuration not stated)
L1210 [1]
  log(1/LD10): 1.16
L1210 [3]
  log(1/C): 1.8

## CCCCCC(C)NC(=O)N(CCCl)N=O (configuration not stated)
L1210 [1]
  log(1/LD10): 0.642
[2]; read-out: logP
  logP: 3.55
L1210 [3]
  log(1/C): 0.853

## O=NN(CCCl)C(=O)NCCF
L1210 [1]
  log(1/LD10): 0.49
[2]; read-out: logP
  logP: 0.95
L1210 [3]
  log(1/C): 0.673

## O=NN(CCCl)C(=O)NC1CCCCCCCCCCC1
L1210 [1]
  log(1/LD10): -0.573
[2]; read-out: logP
  logP: 5.8
L1210 [3]
  log(1/C): 0.599

## O=NN(CCCl)C(=O)NC1C2CC3CC(C2)CC1C3 (configuration not stated)
L1210 [1]
  log(1/LD10): 0.512
[2]; read-out: logP
  logP: 3.62
L1210 [3]
  log(1/C): 0.854

## O=NN(CCCl)C(=O)NC1CCSc2ccccc21 (configuration not stated)
L1210 [1]
  log(1/LD10): 0.585
[2]; read-out: logP
  logP: 2.91
L1210 [3]
  log(1/C): 1.4

## O=NN(CCF)C(=O)NC1CCSCC1
L1210 [1]
  log(1/LD10): 0.827
[2]; read-out: logP
  logP: 1.43
L1210 [3]
  log(1/C): 1.69

## O=NN(CCF)C(=O)NC1CSCSC1
L1210 [1]
  log(1/LD10): 0.802
[2]; read-out: logP
  logP: 1.54
L1210 [3]
  log(1/C): 1.78

## CC(=O)OCC1CCC(NC(=O)N(CCCl)N=O)CC1 (configuration not stated)
L1210 [1]
  log(1/LD10): 1.02
[2]; read-out: logP
  logP: 2.35
L1210 [3]
  log(1/C): 1.66

## O=NN(CCF)C(=O)NCCF
L1210 [1]
  log(1/LD10): 1.37
[2]; read-out: logP
  logP: 0.38
L1210 [3]
  log(1/C): 1.6

## O=NN(CCCl)C(=O)NC1C(O)CCCC1O (configuration not stated)
L1210 [1]
  log(1/LD10): 1.17
[2]; read-out: logP
  logP: 0.16

## O=NN(CCCl)C(=O)NC1CCC(NC(=O)N(CCCl)N=O)CC1 (configuration not stated)
L1210 [1]
  log(1/LD10): 0.66
[2]; read-out: logP
  logP: 3.57

## COC1OC(COC(C)=O)C(OC(C)=O)C(NC(=O)N(CCCl)N=O)C1OC(C)=O (configuration not stated)
L1210 [1]
  log(1/LD10): 1.06
[2]; read-out: logP
  logP: 0.67

## CC(=O)OC1CCC(NC(=O)N(CCCl)N=O)CC1 (configuration not stated)
L1210 [1]
  log(1/LD10): 0.813
[2]; read-out: logP
  logP: 1.66
L1210 [3]
  log(1/C): 1.55

## Cc1cc(C)c(NC(=O)N(CCCl)N=O)c(C)c1
L1210 [1]
  log(1/LD10): 0.675
[2]; read-out: logP
  logP: 3.11
L1210 [3]
  log(1/C): 1.58

## O=COCC1CCC(NC(=O)N(CCCl)N=O)CC1 (configuration not stated)
L1210 [1]
  log(1/LD10): 1.12
[2]; read-out: logP
  logP: 1.85
L1210 [3]
  log(1/C): 1.62

## CCOC(=O)C1(NC(=O)N(CCCl)N=O)CCCCC1
L1210 [1]
  log(1/LD10): -0.214
[2]; read-out: logP
  logP: 3.45
L1210 [3]
  log(1/C): 0.582

## O=NN(CCF)C(=O)NC1CC2CCC1C2 (configuration not stated)
L1210 [1]
  log(1/LD10): 0.547
[2]; read-out: logP
  logP: 2.4
L1210 [3]
  log(1/C): 1.25

## CCOC(=O)C1(NC(=O)N(CCCl)N=O)CCCC1
L1210 [1]
  log(1/LD10): 0.072
[2]; read-out: logP
  logP: 2.88
L1210 [3]
  log(1/C): 0.562

## CC(=O)OCC1OCC(NC(=O)N(CCCl)N=O)C(OC(C)=O)C1OC(C)=O (configuration not stated)
[2]; read-out: logP
  logP: 1.87
L1210 [3]
  log(1/C): 1.79

## CC(C)(C)C1CCC(NC(=O)N(CCCl)N=O)CC1 (configuration not stated)
L1210 [1]
  log(1/LD10): -0.212
[2]; read-out: logP
  logP: 4.66
L1210 [3]
  log(1/C): 0.684

## CCOC(=O)C1CCC(NC(=O)N(CCCl)N=O)CC1 (configuration not stated)
L1210 [1]
  log(1/LD10): 0.967
[2]; read-out: logP
  logP: 2.2
L1210 [3]
  log(1/C): 1.51

## O=NN(CCCl)C(=O)NC1(C(=O)O)CCCC1
L1210 [1]
  log(1/LD10): 0.308
[2]; read-out: logP
  logP: 1.82
L1210 [3]
  log(1/C): 0.605

## CC1CCC(NC(=O)N(CCF)N=O)CC1 (configuration not stated)
L1210 [1]
  log(1/LD10): 0.72
[2]; read-out: logP
  logP: 2.72
L1210 [3]
  log(1/C): 1.16

## CC1(C)CCC(NC(=O)N(CCF)N=O)CC1
L1210 [1]
  log(1/LD10): 0.674
[2]; read-out: logP
  logP: 3.13
L1210 [3]
  log(1/C): 1.09

## O=NN(CCF)C(=O)NC1CCCCC1
L1210 [1]
  log(1/LD10): 0.806
[2]; read-out: logP
  logP: 2.25
L1210 [3]
  log(1/C): 1.34

## O=NN(CCF)C(=O)NC1CCCCCCCCCCC1
L1210 [1]
  log(1/LD10): 0.496
[2]; read-out: logP
  logP: 5.22

## C[C@H]1CC[C@H](NC(=O)N(CCCl)N=O)CC1
L1210 [1]
  log(1/LD10): 0.771
L1210 [3]
  log(1/C): 1.55

## O=NN(CCCl)C(=O)N[C@H]1CC[C@@H](O)CC1
L1210 [1]
  log(1/LD10): 0.735
L1210 [3]
  log(1/C): 1.36

## O=NN(CCCl)C(=O)N[C@H]1CC[C@H](C(=O)O)CC1
L1210 [1]
  log(1/LD10): 1.01
[2]; read-out: logP
  logP: 1.53
L1210 [3]
  log(1/C): 1.47

## O=NN(CCCl)C(=O)N[C@H]1CC[C@H](CC(=O)O)CC1
L1210 [1]
  log(1/LD10): 0.863
[2]; read-out: logP
  logP: 2.16
L1210 [3]
  log(1/C): 1.65

## O=NN(CCCl)C(=O)N[C@H]1CCCC[C@@H]1Cl
L1210 [1]
  log(1/LD10): 0.672
L1210 [3]
  log(1/C): 1.34

## O=NN(CCCl)C(=O)N[C@@H]1CCCC[C@H]1O
L1210 [1]
  log(1/LD10): 1.1
[2]; read-out: logP
  logP: 1.34
L1210 [3]
  log(1/C): 1.82

## C[C@H]1S(=O)(=O)C[C@H](NC(=O)N(CCCl)N=O)CS1(=O)=O
L1210 [1]
  log(1/LD10): 0.801
[2]; read-out: logP
  logP: -0.53
L1210 [3]
  log(1/C): 1.89

## C[C@H]1CCC[C@@H](NC(=O)N(CCCl)N=O)C1
L1210 [1]
  log(1/LD10): 0.315
[2]; read-out: logP
  logP: 3.37
L1210 [3]
  log(1/C): 1.09

## O=NN(CCCl)C(=O)N[C@@H]1CCCC[C@@H]1Cl
L1210 [1]
  log(1/LD10): 0.446
[2]; read-out: logP
  logP: 2.73
L1210 [3]
  log(1/C): 0.951

## CO[C@H]1CC[C@H](NC(=O)N(CCCl)N=O)CC1
L1210 [1]
  log(1/LD10): 0.841
[2]; read-out: logP
  logP: 2.09
L1210 [3]
  log(1/C): 1.44

## COC(=O)[C@H]1CC[C@H](NC(=O)N(CCCl)N=O)CC1
L1210 [1]
  log(1/LD10): 1.05
[2]; read-out: logP
  logP: 1.89

## C[C@H]1CCC[C@H](NC(=O)N(CCCl)N=O)C1
L1210 [1]
  LD10: 0.352
[2]
  logP: 3.3
L1210 [3]
  log(1/C): 1.09

## O=NN(CCF)C(=O)N[C@H]1CC[C@H](C(=O)O)CC1
[2]
  logP: 1.1
L1210 [3]
  log(1/C): 1.21

## C[C@H]1S(=O)(=O)C[C@@H](NC(=O)N(CCCl)N=O)CS1(=O)=O
L1210 [1]
  log(1/LD10): 1.04
[2]; read-out: logP
  logP: -0.53
L1210 [3]
  log(1/C): 1.89

## C[C@H]1CC[C@@H](NC(=O)N(CCCl)N=O)CC1
L1210 [1]
  log(1/LD10): 0.435
[2]; read-out: logP
  logP: 3.3

## O=NN(CCCl)C(=O)N[C@@H]1CCC[C@H](O)C1
L1210 [1]
  log(1/LD10): 0.698
[2]; read-out: logP
  logP: 1.11
L1210 [3]
  log(1/C): 1.28

## CC1(NC(=O)N(CCCl)N=O)CCCC1
L1210 [1]
  log(1/LD10): -0.03
[2]; read-out: logP
  logP: 2.7
L1210 [3]
  log(1/C): 0.576

## O=NN(CCCl)C(=O)NC1CC2CCC1C2 (configuration not stated)
L1210 [1]
  log(1/LD10): 0.591
[2]; read-out: logP
  logP: 2.98
L1210 [3]
  log(1/C): 1.21

## O=NN(CCCl)C(=O)NC1CCCC1
L1210 [1]
  log(1/LD10): 0.215
[2]; read-out: logP
  logP: 2.19
L1210 [3]
  log(1/C): 0.74

## CN(C)C(=O)c1ccc(NC(=O)N(CCCl)N=O)cc1
L1210 [1]
  LD10: 1.27
[2]; read-out: logP
  logP: 1.07
L1210 [3]
  log(1/C): 1.87

## O=NN(CCF)C(=O)NC1CCSc2ccccc21 (configuration not stated)
L1210 [1]
  log(1/LD10): 0.896
[2]; read-out: logP
  logP: 2.33
L1210 [3]
  log(1/C): 1.31

## CC1CC(O)C(NC(=O)N(CCCl)N=O)C(O)C1 (configuration not stated)
L1210 [1]
  log(1/LD10): 1.12
[2]; read-out: logP
  logP: 0.69

## CC(C)(C)C1CCCC(NC(=O)N(CCCl)N=O)C1 (configuration not stated)
L1210 [1]
  log(1/LD10): 0.239
[2]; read-out: logP
  logP: 4.6
L1210 [3]
  log(1/C): 0.763

## O=NN(CCF)C(=O)NC1CS(=O)(=O)CS(=O)(=O)C1
L1210 [1]
  log(1/LD10): 0.626
[2]; read-out: logP
  logP: -1.48
L1210 [3]
  log(1/C): 1.69

## O=NN(CCCl)C(=O)NC(Cc1ccccc1)C(=O)O (configuration not stated)
L1210 [1]
  log(1/LD10): 0.563
[2]; read-out: logP
  logP: 2.59
L1210 [3]
  log(1/C): 1.1

## CC(=O)OCC1CCC(NC(=O)N(CCF)N=O)CC1 (configuration not stated)
L1210 [1]
  log(1/LD10): 0.705
[2]; read-out: logP
  logP: 1.77
L1210 [3]
  log(1/C): 0.984

## CC1CC(NC(=O)N(CCCl)N=O)CC(C)(C)C1 (configuration not stated)
L1210 [1]
  log(1/LD10): -0.434
[2]; read-out: logP
  logP: 4.06
L1210 [3]
  log(1/C): 0.294

## O=NN(CCCl)C(=O)NC1CCC(Cl)CC1 (configuration not stated)
L1210 [1]
  log(1/LD10): 0.738
[2]; read-out: logP
  logP: 2.66
L1210 [3]
  log(1/C): 1.25

## CC(=O)OCC1OC(NC(=O)N(CCCl)N=O)C(OC(C)=O)C(OC(C)=O)C1OC(C)=O (configuration not stated)
L1210 [1]
  log(1/LD10): 1.41
[2]; read-out: logP
  logP: 1.04

## CC(=O)OC1CCC(NC(=O)N(CCF)N=O)CC1 (configuration not stated)
L1210 [1]
  log(1/LD10): 0.884
[2]; read-out: logP
  logP: 1.33
L1210 [3]
  log(1/C): 1.4

## COCC1OC(O)C(NC(=O)N(CCCl)N=O)C(OC)C1OC (configuration not stated)
L1210 [1]
  log(1/LD10): 0.682
[2]; read-out: logP
  logP: 0.8
L1210 [3]
  log(1/C): 1.48

## O=NN(CCCl)C(=O)NCCCl [CARMUSTINE]
L1210 [1]
  log(1/LD10): 0.718
L1210 [3]
  log(1/C): 1.59

## O=NN(CCCl)C(=O)NC1CCCCC1 [LOMUSTINE]
L1210 [1]
  log(1/LD10): 0.613
L1210 [3]
  log(1/C): 1.25

Reference: ChEMBL document CHEMBL1121539, “Antitumor structure-activity relations. Nitrosoureas vs. L-1210 leukemia” (J Med Chem, 1980)
